Where two headings read alike, the source gives them in different places.
Assays:
Format in all cases: biochemical
[1] = target: T1, JBMan (Jack bean α-mannosidase) (Canavalia ensiformis, UniProt C0HJB3); assay: α-mannosidase inhibition assay with pNP-Man, JBMan
T1 sequence (C0HJB3 1-981): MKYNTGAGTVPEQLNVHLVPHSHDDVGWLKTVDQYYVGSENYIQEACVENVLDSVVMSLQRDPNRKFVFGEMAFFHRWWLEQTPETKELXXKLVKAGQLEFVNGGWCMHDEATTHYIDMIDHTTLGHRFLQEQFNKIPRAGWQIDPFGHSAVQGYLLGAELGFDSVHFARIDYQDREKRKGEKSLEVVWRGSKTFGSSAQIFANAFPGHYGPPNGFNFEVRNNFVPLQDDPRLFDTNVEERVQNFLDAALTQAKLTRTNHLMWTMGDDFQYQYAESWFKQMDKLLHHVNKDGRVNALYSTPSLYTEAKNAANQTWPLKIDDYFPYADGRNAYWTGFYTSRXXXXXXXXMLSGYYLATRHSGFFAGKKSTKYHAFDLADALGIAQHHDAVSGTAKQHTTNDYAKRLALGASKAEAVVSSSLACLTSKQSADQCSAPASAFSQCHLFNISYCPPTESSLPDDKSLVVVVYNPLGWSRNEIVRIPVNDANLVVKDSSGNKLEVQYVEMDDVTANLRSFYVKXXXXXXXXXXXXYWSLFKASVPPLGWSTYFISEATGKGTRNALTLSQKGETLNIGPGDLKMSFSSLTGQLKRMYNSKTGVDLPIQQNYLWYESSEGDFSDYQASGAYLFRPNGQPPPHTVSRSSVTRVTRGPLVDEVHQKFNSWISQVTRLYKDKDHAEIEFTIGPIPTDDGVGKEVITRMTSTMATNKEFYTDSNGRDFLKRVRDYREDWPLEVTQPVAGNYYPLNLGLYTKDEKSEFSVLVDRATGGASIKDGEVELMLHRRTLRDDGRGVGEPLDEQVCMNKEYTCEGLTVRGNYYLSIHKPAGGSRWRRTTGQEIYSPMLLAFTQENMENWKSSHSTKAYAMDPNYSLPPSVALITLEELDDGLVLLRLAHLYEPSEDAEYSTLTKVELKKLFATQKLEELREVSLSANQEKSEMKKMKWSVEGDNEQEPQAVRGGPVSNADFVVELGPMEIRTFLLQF
In short: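 Commercial jack bean α-mannosidase (0.05 μg protein) in 50 mM acetate buffer, pH 5.0. Compound taken from a 50 mM DMSO solution, diluted in water, and preincubated with enzyme 5 min at rt. pNP-Man was added and the reaction ran 1-2 h at 37 °C. Stopped with 0.5 M sodium carbonate; p-nitrophenol read at 405 nm. […] Three independent experiments in duplicate.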

[2] = target: T2, LManII (lysosomal α-mannosidase) (Drosophila melanogaster, UniProt Q9VKV1); assay: α-mannosidase inhibition assay with pNP-Man, LManII; settings: for Ki: Dixon plots, pNP-Man 0.5-4 mM
T2 sequence (Q9VKV1 25-1080): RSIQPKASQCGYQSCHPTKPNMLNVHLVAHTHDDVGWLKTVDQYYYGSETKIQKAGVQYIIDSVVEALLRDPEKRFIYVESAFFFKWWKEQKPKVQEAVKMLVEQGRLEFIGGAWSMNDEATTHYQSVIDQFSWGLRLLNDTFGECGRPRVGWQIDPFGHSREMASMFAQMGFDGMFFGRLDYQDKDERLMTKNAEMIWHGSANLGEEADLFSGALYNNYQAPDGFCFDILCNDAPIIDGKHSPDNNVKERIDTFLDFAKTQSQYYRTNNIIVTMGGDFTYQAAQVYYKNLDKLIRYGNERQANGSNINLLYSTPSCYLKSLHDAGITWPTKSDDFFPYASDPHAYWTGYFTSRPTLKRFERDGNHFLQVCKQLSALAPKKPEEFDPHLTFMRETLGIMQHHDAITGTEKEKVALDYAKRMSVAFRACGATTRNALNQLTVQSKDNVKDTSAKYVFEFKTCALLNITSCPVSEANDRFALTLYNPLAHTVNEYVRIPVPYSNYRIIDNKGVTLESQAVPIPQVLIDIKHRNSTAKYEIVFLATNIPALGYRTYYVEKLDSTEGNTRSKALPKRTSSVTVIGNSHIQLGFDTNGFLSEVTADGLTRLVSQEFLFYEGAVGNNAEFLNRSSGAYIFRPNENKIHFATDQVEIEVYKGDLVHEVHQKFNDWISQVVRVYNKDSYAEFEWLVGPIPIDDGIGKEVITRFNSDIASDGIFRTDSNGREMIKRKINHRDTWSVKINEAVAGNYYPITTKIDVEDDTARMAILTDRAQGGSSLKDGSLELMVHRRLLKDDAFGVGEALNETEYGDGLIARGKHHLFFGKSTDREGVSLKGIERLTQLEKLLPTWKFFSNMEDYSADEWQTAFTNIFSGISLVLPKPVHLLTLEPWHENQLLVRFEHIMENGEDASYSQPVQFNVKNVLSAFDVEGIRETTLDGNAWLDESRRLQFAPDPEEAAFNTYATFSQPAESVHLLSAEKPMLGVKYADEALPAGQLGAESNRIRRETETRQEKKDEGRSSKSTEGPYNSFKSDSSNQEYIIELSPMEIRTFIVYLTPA
In short: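 Recombinant Drosophila lysosomal α-mannosidase, isolated and purified, assayed in 50 mM acetate buffer at pH 5.2. Compound (50 mM DMSO solution diluted in water) preincubated with enzyme 5 min at rt before pNP-Man was added. Incubated 1-2 h at 37 °C, stopped with 0.5 M sodium carbonate, p-nitrophenol read at 405 nm. […] Three independent experiments in duplicate.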

[3] = system: Golgi-type mannosidases (GMIIb and AMAN-2); assay: inhibition of and selectivity toward Golgi-type mannosidases, stated jointly; settings: IC50(LManII)/IC50(GMIIb) or IC50(JBMan)/IC50(AMAN-2)
[4] = read-out: IC50 JBMan, 2 mM pNP-Man, pH 5.0
[5] = read-out: Ki JBMan, Dixon plots, pNP-Man 0.5-4 mM, pH 5.0
[6] = read-out: IC50 LManII, 2 mM pNP-Man, pH 5.2

Compound | IC50 [1] [µM] | IC50 [2] [µM] | IC50 [1, 4] [µM] | IC50 [2, 6] [µM] | other results
OC[C@@H]1[C@H](O)[C@H](O)CN1Cc1ccccc1 [Compound 4, N-Benzyl-1,4-dideoxy-1,4-imino-d-lyxitol] | 1080 ± 185 | 675 ± 67 |  |  | 
Cl.N=C(N)NCc1ccc(CN2C[C@@H](O)[C@@H](O)[C@H]2CO)cc1 [Compound 9, 1,4-Dideoxy-N-4-guanidinomethylbenzyl-1,4-imino-d-lyxitol hydrochloride] |  |  | 115 ± 6.7 | 340 ± 35 | Ki [1, 5]: 52.4 µM; Ki ([2]; read-out: Ki LManII, pH 5.2): 165 µM
OCC1C(O)C(O)CN1Cc1ccc(I)cc1 (stereo not drawn) [Compound 16, 1,4-Dideoxy-1,4-imino-N-4-iodobenzyl-d-lyxitol] |  |  | 940 ± 24 | 460 ± 53 | 
OC[C@@H]1[C@H](O)[C@H](O)CN1Cc1ccc2ccccc2c1 [Compound 17, 1,4-Dideoxy-1,4-imino-N-(naphthalen-2-ylmethyl)-d-lyxitol] |  |  | 1950 ± 250 | 845 ± 170 | selectivity index (SI) toward Golgi-type enzymes [3]: > 100
OCC1C(O)C(O)CN1CCc1cccc2ccccc12 (stereo not drawn) [Compound 18, 1,4-Dideoxy-1,4-imino-N-(2-(naphthalen-1-yl)ethyl)-d-lyxitol] |  |  | 18 ± 1.7 | 12 ± 1.3 | Ki [1, 5]: 6.5 µM; Ki ([2]; read-out: Ki LManII, pH 5.2): 3.9 µM
OC[C@@H]1[C@H](O)[C@H](O)CN1CC1CCCCC1 [Compound 19, N-Cyclohexylmethyl-1,4-dideoxy-1,4-imino-d-lyxitol] | 1290 ± 113 | 190 ± 53 |  |  | 
OC[C@@H]1[C@H](O)[C@H](O)CN1CC1CCOCC1 [Compound 20] |  |  | 2550 ± 63 | 980 ± 102 | 
CCCCCCCCCCCCN1C[C@@H](O)[C@@H](O)[C@H]1CO [Compound 21, 1,4-Dideoxy-N-dodecyl-1,4-imino-d-lyxitol] | 20.3 ± 4.4 | 11.8 ± 1.2 |  |  | 
Cl.N=C(N)NCCCCCCCCCCN1C[C@@H](O)[C@@H](O)[C@H]1CO [Compound 25, 1,4-Dideoxy-N-(10-guanidinodecyl)-1,4-imino-d-lyxitol hydrochloride] | 8.3 ± 1.2 | 8.3 ± 2.1 |  |  | 
Cl.N=C(N)CCCCCCCCCN1C[C@@H](O)[C@@H](O)[C@H]1CO [Compound 26, N-(9-amidinononyl)-1,4-dideoxy-1,4-imino-d-lyxitol hydrochloride] | 4.7 ± 1.2 | 6.7 ± 1.2 |  |  | Ki [1]: 1.4 µM; Ki ([2]; Ki LManII, pH 5.2): 3.2 µM
